Converted amounts (≈) assume the structure as drawn. The source made the active and inactive calls. The calls are words filed in the database; no cut-off is given here.
How the values were obtained:
Kregervanrija fluxuum [1] = assay: Antifungal activity against Candida mycoderma by two-fold serial dilution method; format: functional
How it was run: (§1)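 MIC by standard two-fold serial dilution in 96-well microplates following NCCLS guidelines. Strains were supplied by Southwest University School of Pharmaceutical Sciences and Third Military Medical University College of Pharmacy.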

Cyberlindnera jadinii [2] = assay: Antifungal activity against Candida utilis by two-fold serial dilution method; format: functional; conditions: Williopsis jadinii; how it was run: as §1
Aspergillus flavus [3] = assay: Antifungal activity against Aspergillus flavus by two-fold serial dilution method; format: functional; how it was run: as §1
Candida albicans = assay: Antifungal activity against Candida albicans by two-fold serial dilution method; format: functional; how it was run: as §1
Saccharomyces cerevisiae [4] = assay: Antifungal activity against Saccharomyces cerevisiae by two-fold serial dilution method; format: functional; how it was run: as §1
Cyberlindnera jadinii [5] = assay: Potency index, ratio of miconazole MIC to compound MIC for Candida utilis by two-fold serial dilution method; format: functional
Saccharomyces cerevisiae [6] = assay: Potency index, ratio of miconazole MIC to compound MIC for Saccharomyces cerevisiae; format: functional
Aspergillus flavus [7] = assay: Potency index, ratio of miconazole MIC to compound MIC for Aspergillus flavus by two-fold serial dilution method; format: functional
Aspergillus flavus [8] = assay: Potency index, ratio of fluconazole MIC to compound MIC for Aspergillus flavus by two-fold serial dilution method; format: functional
Calf thymus DNA [9] = assay: Binding affinity to calf thymus DNA assessed as hyperchromic effect between compound and DNA by UV absorption spectral analysis; format: nucleic-acid assay; conditions: Bos taurus
How it was run: (§2)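 UV absorption of the compound–DNA complex compared with the summed absorbance of free DNA and free compound. A measured value below the sum was read as hypochromism and one above it as hyperchromism.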

Calf thymus DNA [10] = assay: Inhibition of neural red dye binding to calf thymus DNA by UV absorption spectral analysis; format: nucleic-acid assay; conditions: Bos taurus
Calf thymus DNA [11] = assay: Binding affinity to calf thymus DNA by UV absorption spectral analysis; format: nucleic-acid assay; conditions: Bos taurus
Calf thymus DNA [12] = assay: Binding affinity to calf thymus DNA assessed as iodide quenching by measuring Stern-Volmer quenching constant by fluorescence spectral analysis (reference value: 11.6 +/- 0.067 L/mol); format: nucleic-acid assay; conditions: Bos taurus
How it was run: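 Fluorescence titration with KI as quencher, 0–12 × 10–3 mol L–1 in 2 × 10–3 mol L–1 steps. Compound at 1.0 × 10–5 mol L–1, alone or with DNA at 2.0 × 10–5 mol L–1. Run at 298 K with excitation at 290 nm. Quenching constant taken from a Stern–Volmer plot of F0/F against KI.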

Calf thymus DNA [13] = assay: Binding affinity to calf thymus DNA assessed as hypochromic effect between compound and DNA by UV absorption spectral analysis; format: nucleic-acid assay; conditions: Bos taurus; how it was run: as §2
Kregervanrija fluxuum [14] = assay: Potency index, ratio of miconazole MIC to compound MIC for Candida mycoderma; format: functional

Row | SMILES | MIC (Kregervanrija fluxuum [1]) | MIC (Cyberlindnera jadinii [2]) | MIC (Aspergillus flavus [3]) | MIC (Candida albicans) | MIC (Saccharomyces cerevisiae [4]) | Ratio (Cyberlindnera jadinii [5]) | Ratio (Saccharomyces cerevisiae [6]) | Ratio (Aspergillus flavus [7]) | Ratio (Aspergillus flavus [8]) | Activity (Calf thymus DNA [9]) | inhibition (Calf thymus DNA [10]) | Activity (Calf thymus DNA [11]) | K (Calf thymus DNA [11]) | KSV (Calf thymus DNA [12]) | Activity (Calf thymus DNA [13]) | Ratio (Kregervanrija fluxuum [14])
1 | Fc1ccc(C(Cn2cncn2)OCCCCCCOC(Cn2cncn2)c2ccc(F)cc2F)c(F)c1 (stereo unspecified) | 256 µg/mL (≈ 481 µM) | > 256 µg/mL | 256 µg/mL (≈ 481 µM) | 256 µg/mL (≈ 481 µM) | 128 µg/mL (≈ 240 µM) |  |  |  |  |  |  |  |  |  |  | 
2 | O=[N+]([O-])c1ccc(COC(Cn2cncn2)c2ccc(F)cc2F)cc1 (stereo unspecified) | > 256 µg/mL | > 256 µg/mL | > 256 µg/mL | > 256 µg/mL | > 256 µg/mL |  |  |  |  |  |  |  |  |  |  | 
3 | Cc1cc(=O)oc2cc(OCCOC(Cn3cncn3)c3ccc(F)cc3F)ccc12 (stereo unspecified) | 256 µg/mL (≈ 599 µM) | 256 µg/mL (≈ 599 µM) | 256 µg/mL (≈ 599 µM) | 128 µg/mL (≈ 299 µM) | 128 µg/mL (≈ 299 µM) |  |  |  |  |  |  |  |  |  |  | 
4 | OC(Cn1cncn1)(Cn1cncn1)c1ccc(F)cc1F [FLUCONAZOLE] | 4 µg/mL (≈ 13.1 µM) | 8 µg/mL (≈ 26.1 µM) | 256 µg/mL (≈ 836 µM) | 1 µg/mL (≈ 3.27 µM) | 16 µg/mL (≈ 52.2 µM) |  |  |  |  |  |  |  |  |  |  | 
5 | Fc1ccc(COC(Cn2c[n+](Cc3ccc(F)cc3F)cn2)c2ccc(F)cc2F)c(F)c1.[Cl-] (stereo unspecified) | > 256 µg/mL | > 256 µg/mL | > 256 µg/mL | > 256 µg/mL | 128 µg/mL |  |  |  |  |  |  |  |  |  |  | 
6 | O=[N+]([O-])c1ccc(COC(Cn2c[n+](Cc3ccc([N+](=O)[O-])cc3)cn2)c2ccc(F)cc2F)cc1.[Cl-] (stereo unspecified) | 16 µg/mL | 32 µg/mL | 16 µg/mL | 8 µg/mL | 64 µg/mL |  |  |  |  |  |  |  |  |  |  | 
7 | Fc1ccc(C(Cn2c[n+](Cc3ccc(Cl)c(Cl)c3)cn2)OCc2ccc(Cl)c(Cl)c2)c(F)c1.[Cl-] (stereo unspecified) | 64 µg/mL | 32 µg/mL | 64 µg/mL | 32 µg/mL | 16 µg/mL |  |  |  |  |  |  |  |  |  |  | 
8 | CCCCOC(Cn1cncn1)c1ccc(F)cc1F (stereo unspecified) | 64 µg/mL (≈ 228 µM) | 8 µg/mL (≈ 28.4 µM) | 128 µg/mL (≈ 455 µM) | 64 µg/mL (≈ 228 µM) | 128 µg/mL (≈ 455 µM) | 2 |  |  |  |  |  |  |  |  |  | 
9 | Fc1ccc(C(Cn2cncn2)OCCCCOC(Cn2cncn2)c2ccc(F)cc2F)c(F)c1 (stereo unspecified) | 128 µg/mL (≈ 254 µM) | 128 µg/mL (≈ 254 µM) | 64 µg/mL (≈ 127 µM) | 128 µg/mL (≈ 254 µM) | 64 µg/mL (≈ 127 µM) |  |  |  |  |  |  |  |  |  |  | 
10 | Fc1ccc(C(Cn2c[n+](Cc3ccc(Cl)cc3Cl)cn2)OCc2ccc(Cl)cc2Cl)c(F)c1.[Cl-] (stereo unspecified) | 32 µg/mL | 8 µg/mL | 32 µg/mL | 16 µg/mL | 64 µg/mL |  |  |  |  |  |  |  |  |  |  | 
11 | Fc1ccc(C(Cn2c[n+](Cc3ccccc3F)cn2)OCc2ccccc2F)c(F)c1.[Cl-] (stereo unspecified) | 8 µg/mL | 32 µg/mL | 64 µg/mL | 32 µg/mL | 32 µg/mL |  |  |  |  |  |  |  |  |  |  | 
12 | OC(Cn1cncn1)c1ccc(F)cc1F (stereo unspecified) | 256 µg/mL (≈ 1140 µM) | 256 µg/mL (≈ 1140 µM) | > 256 µg/mL | 128 µg/mL (≈ 568 µM) | > 256 µg/mL |  |  |  |  |  |  |  |  |  |  | 
13 | Fc1ccc(C(Cn2cncn2)OCc2cccc(Cl)c2)c(F)c1 (stereo unspecified) | 16 µg/mL (≈ 45.7 µM) | 8 µg/mL (≈ 22.9 µM) | 32 µg/mL (≈ 91.5 µM) | 16 µg/mL (≈ 45.7 µM) | 16 µg/mL (≈ 45.7 µM) |  |  |  |  |  |  |  |  |  |  | 
14 | CCCCCCCCOC(Cn1cncn1)c1ccc(F)cc1F (stereo unspecified) | 16 µg/mL (≈ 47.4 µM) | 16 µg/mL (≈ 47.4 µM) | 128 µg/mL (≈ 379 µM) | 4 µg/mL (≈ 11.9 µM) | 16 µg/mL (≈ 47.4 µM) |  |  |  |  |  |  |  |  |  |  | 
15 | CCCCCCCCCCCCOC(Cn1cncn1)c1ccc(F)cc1F (stereo unspecified) | > 256 µg/mL | > 256 µg/mL | 128 µg/mL (≈ 325 µM) | > 256 µg/mL | 8 µg/mL (≈ 20.3 µM) |  | 4 |  |  |  |  |  |  |  |  | 
16 | Fc1ccc(C(Cn2cncn2)OCc2ccc(Cl)cc2Cl)c(F)c1 (stereo unspecified) | 16 µg/mL (≈ 41.6 µM) | 4 µg/mL (≈ 10.4 µM) | 16 µg/mL (≈ 41.6 µM) | 8 µg/mL (≈ 20.8 µM) | 8 µg/mL (≈ 20.8 µM) |  |  | 16 | 16 |  |  |  |  |  |  | 
17 | Cc1cc(=O)oc2cc(OCCCCCCOC(Cn3cncn3)c3ccc(F)cc3F)ccc12 (stereo unspecified) | 1 µg/mL (≈ 2.07 µM) | 16 µg/mL (≈ 33.1 µM) | 16 µg/mL (≈ 33.1 µM) | 2 µg/mL (≈ 4.14 µM) | 16 µg/mL (≈ 33.1 µM) |  |  |  |  | Active | Dose-dependent effect | Dose-dependent effect | 5.06 ×10⁴ L/mol |  |  | 
18 | Fc1ccc(C(Cn2cncn2)OCc2ccc(Cl)cc2)c(F)c1 (stereo unspecified) | 16 µg/mL (≈ 45.7 µM) | 4 µg/mL (≈ 11.4 µM) | 8 µg/mL (≈ 22.9 µM) | 8 µg/mL (≈ 22.9 µM) | 16 µg/mL (≈ 45.7 µM) |  |  |  |  |  |  |  |  |  |  | 
19 | Fc1ccc(C(Cn2cncn2)OCc2ccc(Cl)c(Cl)c2)c(F)c1 (stereo unspecified) | 4 µg/mL (≈ 10.4 µM) | 1 µg/mL (≈ 2.6 µM) | 8 µg/mL (≈ 20.8 µM) | 1 µg/mL (≈ 2.6 µM) | 0.5 µg/mL (≈ 1.3 µM) |  | 64 | 32 | 32 |  | Dose-dependent effect | Dose-dependent effect | 1.04 ×10⁴ L/mol | 10.7 L/mol | Active | 
20 | Cc1cc(=O)oc2cc(OCCCCOC(Cn3cncn3)c3ccc(F)cc3F)ccc12 (stereo unspecified) | 2 µg/mL (≈ 4.39 µM) | 16 µg/mL (≈ 35.1 µM) | 32 µg/mL (≈ 70.3 µM) | 4 µg/mL (≈ 8.78 µM) | 4 µg/mL (≈ 8.78 µM) |  |  |  |  |  |  |  |  |  |  | 
21 | CCCOC(Cn1cncn1)c1ccc(F)cc1F (stereo unspecified) | 1 µg/mL (≈ 3.74 µM) | 32 µg/mL (≈ 120 µM) | 128 µg/mL (≈ 479 µM) | 4 µg/mL (≈ 15 µM) | 64 µg/mL (≈ 239 µM) |  |  |  |  |  |  |  |  |  |  | 8
22 | Clc1ccc(COC(Cn2ccnc2)c2ccc(Cl)cc2Cl)c(Cl)c1 (stereo unspecified) [MICONAZOLE] | 8 µg/mL (≈ 19.2 µM) | 16 µg/mL (≈ 38.4 µM) | 256 µg/mL (≈ 615 µM) | 4 µg/mL (≈ 9.61 µM) | 32 µg/mL (≈ 76.9 µM) |  |  |  |  |  |  |  |  |  |  | 
23 | Fc1ccc(C(Cn2cncn2)OCc2ccccc2Cl)c(F)c1 (stereo unspecified) | 8 µg/mL (≈ 22.9 µM) | 8 µg/mL (≈ 22.9 µM) | 16 µg/mL (≈ 45.7 µM) | 8 µg/mL (≈ 22.9 µM) | 16 µg/mL (≈ 45.7 µM) |  |  |  |  |  |  |  |  |  |  | 
24 | CCCCCCOC(Cn1cncn1)c1ccc(F)cc1F (stereo unspecified) | 32 µg/mL (≈ 103 µM) | 16 µg/mL (≈ 51.7 µM) | 32 µg/mL (≈ 103 µM) | 64 µg/mL (≈ 207 µM) | 32 µg/mL (≈ 103 µM) |  |  |  |  |  |  |  |  |  |  | 
25 | Fc1ccc(C(Cn2cncn2)OCCOC(Cn2cncn2)c2ccc(F)cc2F)c(F)c1 (stereo unspecified) | 256 µg/mL (≈ 537 µM) | 8 µg/mL (≈ 16.8 µM) | 256 µg/mL (≈ 537 µM) | 64 µg/mL (≈ 134 µM) | 8 µg/mL (≈ 16.8 µM) |  |  |  |  |  |  |  |  |  |  | 
26 | Fc1ccc(C(Cn2cncn2)OCc2ccccc2F)c(F)c1 (stereo unspecified) | 2 µg/mL (≈ 6 µM) | 4 µg/mL (≈ 12 µM) | 32 µg/mL (≈ 96 µM) | 0.5 µg/mL (≈ 1.5 µM) | 16 µg/mL (≈ 48 µM) |  |  | 8 | 8 |  |  |  |  |  |  | 
27 | Fc1ccc(COC(Cn2cncn2)c2ccc(F)cc2F)c(F)c1 (stereo unspecified) | 8 µg/mL (≈ 22.8 µM) | 4 µg/mL (≈ 11.4 µM) | 16 µg/mL (≈ 45.5 µM) | 4 µg/mL (≈ 11.4 µM) | 4 µg/mL (≈ 11.4 µM) |  |  | 16 | 16 |  |  |  |  |  |  | 

Source: ChEMBL document CHEMBL4261522, “Discovery of potential antifungal triazoles: design, synthesis, biological evaluation, and preliminary antifungal mechanism exploration” (Medchemcomm, 2017)
